# Screening data deposited in PubChem BioAssay by several laboratories.
# AI-2 QS mod: modulators of Vibrio harveyi AI-2 quorum sensing system. Vibrio harveyi JMH597 AI-2 luminescence/OD600 ratio, 9 h; active compounds read low; strain lacks LuxN and CqsS sensors; 0 = neutral-control median. activity change, % at 7.5 µM. hit rate 0.4% among 300,000. AID 2094; in the data active means activity change below about -75%, passing the limit was not always enough; inconclusive means no clear call, values can overlap the other calls;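 further: luminescence divided by OD600 gain over 9 h not by final OD600 alone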
# LANA-H2B inh: blocks KSHV LANA binding to histone H2A/H2B; Q9QR71; hit rate 0.6% among 320,000; inhibition, % (test concentration not listed); AID 2629; cell-free LANA-H2A/H2B peptide, fluorescence polarization; in the data active means inhibition mostly above about 10%, no sharp cut-off; inactive means mostly below about 6.7%
# HDAC3 inhib: inhibitors of human histone deacetylase 3; O15379; recombinant HDAC3, fluorogenic peptide/trypsin coupled, fluorescence; inhibition, % at 8.3 µM; hit rate 0.15% among 320,000; in the data active means inhibition above about 26%, passing the limit was not always enough; inconclusive means no clear call, values can overlap the other calls
# Bfl-1 A1 inh: inhibitors of the anti-apoptotic protein A1, read as caspase activation. MEF A1-2A-BIM cells, Caspase-Glo 3/7 luminescence, 3 h; percent of clofoctol response, vehicle zero. caspase activation, % (no concentration beside the values). hit rate 0.066% among 330,000. AID 2462;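 active means over half of replicate activation scores above 10%, or exactly half above 10 with the replicate mean above 10; inconclusive means replicate mean below 10 yet half the replicates above 10; inactive means over half of replicates below 10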
# ATG4B inhibitor: ATG4B (human) cysteine protease inhibition | Q9Y4P1 | ATG4B cleavage of LC3-PLA2, NBD-HPC fluorescence, 1 h | inhibition, % at 8.33 µM | hit rate 0.51% among 340,000; in the data active means inhibition above about 40%
# Target sequence (Q9Y4P1 whole entry, looked up): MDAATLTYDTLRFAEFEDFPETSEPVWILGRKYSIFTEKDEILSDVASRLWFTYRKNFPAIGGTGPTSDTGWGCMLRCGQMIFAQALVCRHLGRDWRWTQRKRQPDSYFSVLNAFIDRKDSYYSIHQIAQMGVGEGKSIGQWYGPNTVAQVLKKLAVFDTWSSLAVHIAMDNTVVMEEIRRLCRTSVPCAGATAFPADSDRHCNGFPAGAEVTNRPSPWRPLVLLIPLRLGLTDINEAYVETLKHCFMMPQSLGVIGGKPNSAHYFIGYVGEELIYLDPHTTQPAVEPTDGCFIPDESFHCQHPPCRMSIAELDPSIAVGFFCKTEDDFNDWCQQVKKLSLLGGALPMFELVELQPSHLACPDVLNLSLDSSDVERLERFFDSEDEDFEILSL
# HKDC1 inhibitor: inhibitors of human hexokinase HKDC1; inhibition, % at 20 µM; recombinant HKDC1, G6PDH/diaphorase resazurin coupled fluorescence; Q2TB90; hit rate 0.16% among 340,000;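 active means inhibition above about 35% when tested at 20 µM, limit read from the data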;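 further: plate controls were DMSO wells with enzyme for no effect and DMSO wells lacking enzyme for full effect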
#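 Assay system: in-house recombinant HK5 (HKDC1) enzyme. Input: HKDC1 at 5 µg/mL. Medium: Tris pH 8.0 buffer with MgCl2, Tween-20, BSA, BME. Dosing: single 20 µM dose. Schedule: 90 min reaction incubation at room temperature, dark. Signal: resazurin-to-resorufin fluorescence via G6PDH and diaphorase coupling, 525/613 nm. Controls: DMSO-enzyme wells negative, buffer-substituted wells positive.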
# ATG4B confirm: ATG4B (human) inhibition, single-dose confirmed; ATG4B protease fluorescent substrate cleavage assay; shares compounds with ATG4B inhibitor; hit rate 92% among 320; inhibition, % at 8.33 µM; AID 504757; in the data active means inhibition above about 39%
# PLA2 ctr: PLA2 (human) inhibition in ATG4B counter-screen | hit rate 66% among 1,600 | purified PLA2, NBD-C6-HPC fluorescence, 45 min | shares compounds with ATG4B inhibitor | inhibition, % at 8.33 µM; in the data active means inhibition above about 50%
# Target sequence (P04054 whole entry, looked up): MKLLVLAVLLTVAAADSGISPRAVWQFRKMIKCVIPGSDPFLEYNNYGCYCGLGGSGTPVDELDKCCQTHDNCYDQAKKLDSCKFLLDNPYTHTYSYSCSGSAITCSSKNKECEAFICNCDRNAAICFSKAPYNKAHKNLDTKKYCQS
# Active calls of the source: *; ? = inconclusive; . = no result given. Sampled rows, rich in hits. Any-hit rate of the full collection: about 1.8%.
SMILES,AI-2 QS mod,LANA-H2B inh,HDAC3 inhib,Bfl-1 A1 inh,ATG4B inhibitor,HKDC1 inhibitor,PLA2 ctr,others
Cc1ccc(NS(=O)(=O)c2cc([N+](=O)[O-])ccc2NNC(=S)Nc2cc(C)ccc2C)c(C)c1,21.0,2.0,-7.6,-0.2,58.5*,-4.9,72.8*,
Cc1ccc(F)cc1CNC(=O)c1cc(COc2ccc3ncccc3c2)on1,8.8,-2.4,5.7,-0.5,61.1*,0.8,67.6*,
OC(c1cc(C(F)(F)F)nc2c(C(F)(F)F)cccc12)C1CCCCN1 (stereo not given),.,-0.9,1.8,2.2,0.6,3.6,.,
CCN(C(=O)CSc1n[nH]c(-c2cc(Cl)ccc2OC)n1)C1CCS(=O)(=O)C1 (stereo not given),.,.,.,.,0.2,-2.2,.,
Cc1ccc(-c2cc(-c3ccccc3Cl)[nH]n2)c(O)c1,3.7,-0.3,17.9,-1.5,68.0*,-1.7,77.0*,
O=C(CNC(=O)c1ccncc1)N/N=C/c1cc(Br)ccc1O,-23.2,-7.7,-2.3,0.9,-11.0,-11.1,.,
COc1cc([N+](=O)[O-])ccc1NC(=O)COC(=O)C=C(C)C,-22.6,4.6,2.0,0.3,-10.3,1.6,.,
Cc1ccc(S(=O)(=O)NNC(=O)C(=O)NNS(=O)(=O)c2ccc(C)cc2)cc1,30.0,-1.5,-4.8,0.5,7.7,-4.7,.,
COc1ccc(N2C(=O)CC(Sc3nc4ccccc4s3)C2=O)cc1OC (stereo not given),6.4,-9.2,-7.4,1.9,3.2,-9.9,.,
Cc1ccc(N=C2SC(C(=O)Nc3ccc(OC(F)(F)F)cc3)C(N)=C2C(=O)Nc2c(C)cc(C)cc2C)cc1 (stereo not given),.,-10.4,20.5,1.6,61.9*,3.6,61.5*,
CN(CCC#N)C(=O)COC(=O)C1c2ccccc2Oc2ccccc21,11.1,-5.4,-2.0,1.1,-5.0,-4.8,.,
CC(=O)c1sc(NC(=O)CCCc2nc3ccccc3c(=O)[nH]2)nc1-c1ccccc1,.,.,14.2,0.2,-10.7,-2.8,.,
O=C(NCc1cccc(Cl)c1)NCc1cccc(Cl)c1,13.2,-4.0,3.1,1.1,72.6*,-4.1,76.6*,
NC(=O)/C(=C/c1ccco1)NC(=O)/C=C/c1ccccc1,11.8,-0.3,10.3,-0.7,49.8*,-0.7,68.3*,
CC(C)(C)c1ccc2c(c1)C(=O)c1ccccc1C2=O,12.9,0.8,4.6,-9.2,44.5*,-2.6,37.9,ATG4B confirm=67.5*
O=C(O)COc1ccccc1C=NNc1ccc([N+](=O)[O-])cc1S(=O)(=O)Nc1ccc(Cl)cc1,.,10.2,12.8,3.8,44.3*,2.5,42.8,ATG4B confirm=63.7*
Cc1n[nH]c(=O)c2c(NC(=O)CSc3nc4ccccc4c(=O)n3-c3ccc(OC(F)F)cc3)oc(C)c12,.,-2.8,2.6,0.0,41.3*,8.8,75.4*,
O=C(Nc1csnn1)OCc1ccccc1,.,.,.,.,-8.7,-6.1,.,
CN(C)C(=O)CCc1ccc2c3c([nH]c2c1)[C@]1(C)[C@@H](C(=O)N2CCCCC2)C[C@H](CC(=O)NCC24CC5CC(CC(C5)C2)C4)C(=O)N1CC3,.,.,.,.,-15.2,9.2,.,
COC(=O)C(C)N(C(=O)c1ccc(C(=O)c2ccccc2)cc1)c1c(C)cccc1C (stereo not given),22.5,4.5,4.7,0.1,56.7*,-4.5,46.9,ATG4B confirm=58.2*
COc1ccc(/C=C2\CCC(C3CCCC3)C2=O)cc1Cn1cccn1 (stereo not given),21.2,.,.,-0.5,67.6*,-0.7,65.3*,
CN(C)S(=O)(=O)c1cccc(C(=O)NCC(C)(C)CNC(=O)c2cccc(S(=O)(=O)N(C)C)c2)c1,16.3,-5.8,3.0,0.1,0.9,-4.7,.,
Cc1cc(C(=O)NNC(=O)c2cccc(C(F)(F)F)c2)no1,13.7,0.2,4.3,-0.6,-2.4,-4.4,.,
O=S(=O)(c1ccc(=S)[nH]c1)N1CCOCC1,.,0.9,4.0,-0.1,-0.4,6.3,.,
CC1CC(C)CN(C(=O)c2ccc(C(=O)c3ccccc3)cc2)C1 (stereo not given),25.1,2.7,-6.9,1.3,41.6*,-3.3,43.7,ATG4B confirm=66.5*
SMILES,AI-2 QS mod,LANA-H2B inh,HDAC3 inhib,Bfl-1 A1 inh,ATG4B inhibitor,HKDC1 inhibitor,PLA2 ctr,others
O=Cc1cc(N=Nc2ccccc2Cl)ccc1O,45.4,0.8,8.7,0.1,56.4*,17.3,77.5*,
COc1cc2c(cc1NC(=O)COC(=O)[C@@H](NS(=O)(=O)c1ccccc1)C(C)C)oc1ccccc12,2.4,-1.5,8.1,-0.2,75.8*,1.3,82.5*,
O=C(c1ccc(Cl)cc1)c1oc2ccccc2c1CS(=O)(=O)c1ccccc1,7.6,-3.5,-5.9,0.0,43.1*,-5.8,-11.5,
COC1OCC(O)C(OC(=O)c2ccccc2)C1OC(=O)c1ccccc1 (stereo not given),.,.,.,.,-3.7,-6.7,.,
O=C(Nn1cnc2ccccc2c1=O)c1ccc(Br)cc1,-61.8,-3.4,-3.0,-0.1,4.2,0.1,.,
COc1ccc(-c2[nH]ncc2CN2CCC(N3CCSCC3)CC2)cc1F,-3.8,4.4,2.3,-0.5,10.8,-7.7,.,
Cc1ccccc1-c1ccc(=O)n(CC(=O)Nc2ccc(-n3cnnn3)cc2)n1,18.7,0.5,-7.5,0.7,-13.0,1.0,.,
COc1ccc(C(=O)N2CCCC(Nc3ccc(C(C)C)cc3)C2)c(OC)n1 (stereo not given),49.7,4.7,11.5,-0.1,76.5*,3.7,78.2*,
Cc1cc(/C=N/NC(=O)C(O)(c2ccccc2)c2ccccc2)c(C)n1-c1cccc(C(=O)O)c1,2.6,-1.0,.,1.0,52.4*,14.4,57.0*,
COc1ccccc1N1CCN(S(=O)(=O)c2ccc3nc(-c4ccccc4)[nH]c3c2)CC1,67.5,2.2,9.7,0.8,58.8*,-2.9,57.5*,
Cc1ccc(-c2csc3nc(SCC(=O)Nc4ccc(Cl)c(C(=O)O)c4)[nH]c(=O)c23)cc1,38.2,-2.5,5.5,-0.6,78.3*,11.5,78.2*,
O=C(CCN1C(=O)/C(=C/c2ccco2)SC1=S)Nc1ccc(O)cc1C(=O)O,19.4,1.6,-2.5,1.1,42.6*,25.1,0.2,
O=C(CN1C(=O)NC2(CCCCCC2)C1=O)N1CCCCC1,.,1.8,-0.7,0.2,3.7,-7.8,.,
O=C(c1cccs1)n1nc(-c2ccccc2)nc1NCc1ccc(F)cc1,.,5.8,-0.2,-0.3,1.2,-0.4,.,
